The values that follow come from ChEMBL document CHEMBL4043093, “2-Oxo-3, 4-dihydropyrimido[4, 5-d]pyrimidinyl derivatives as new irreversible pan fibroblast growth factor receptor (FGFR) inhibitors” (Eur J Med Chem, 2017).

Assay [1] deals with Mitogen-activated protein kinase kinase kinase 9 (Homo sapiens) (UniProt P80192). Description: Inhibition of wild-type human partial length MLK1 (V88 to W426 residues) expressed in Escherichia coli BL21 assessed as residual activity at 1000 nM after 30 mins by Kinomescan method relative to control.
Assay [2] addresses Mitogen-activated protein kinase kinase kinase 2 (Homo sapiens) (UniProt Q9Y2U5). As to the kind of experiment: Inhibition of wild-type human partial length MAP3K2 (S315 to H619 residues) expressed in HEK293 cells assessed as residual activity at 1000 nM after 30 mins by Kinomescan method relative to control. Format: cell-based.
Assay [3] deals with Casein kinase I isoform gamma-1 (Homo sapiens) (UniProt Q9HCP0). As to the kind of experiment: Inhibition of wild-type human partial length CSNK1G1 (T15 to S353 residues) expressed in Escherichia coli BL21 assessed as residual activity at 1000 nM after 30 mins by Kinomescan method relative to control.
Assay [4] concerns the target MAP kinase-interacting serine/threonine-protein kinase 1 (Homo sapiens) (UniProt Q9BUB5). Description: Inhibition of wild-type human full length MKNK1 (M1 to L424 residues) expressed in HEK293 cells assessed as residual activity at 1000 nM after 30 mins by Kinomescan method relative to control. Format: cell-based. Summed up:
(§1)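 Single-concentration screen at 1 µM across a 456-kinase KINOMEscan panel. The read-out is Percent Control for each kinase.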

For assay [5], the target named is Testis-specific serine/threonine-protein kinase 1 (Homo sapiens) (UniProt Q9BXA7). Description: Inhibition of wild-type human full length TSSK1B (M1 to Q367 residues) expressed in Escherichia coli BL21 assessed as residual activity at 1000 nM after 30 mins by Kinomescan method relative to control.
In assay [6] the target is Serine/threonine-protein kinase PAK 3 (Homo sapiens) (UniProt O75914). As to the kind of experiment: Inhibition of wild-type human full length PAK3 (M1 to R544 residues) expressed in Escherichia coli BL21 assessed as residual activity at 1000 nM after 30 mins by Kinomescan method relative to control. The procedure, abridged:
as §1

Assay [7] concerns Tyrosine-protein kinase ABL1 (Homo sapiens), P00519 [F317I]. Description: Inhibition of human non-phosphorylated ABL1 F317I mutant (S229 to K512 residues) expressed in HEK293 cells assessed as residual activity at 1000 nM after 30 mins by Kinomescan method relative to control. Format: cell-based. Summed up: (§2)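 KINOMEscan binding panel of 456 kinases, with the test compound at a single concentration of 1 µM. Read-out is Percent Control.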

The target of assay [8] is Tyrosine-protein kinase CSK (Homo sapiens) (UniProt P41240). As to the kind of experiment: Inhibition of wild-type human full length CSK (M1 to L450 residues) expressed in Escherichia coli BL21 assessed as residual activity at 1000 nM after 30 mins by Kinomescan method relative to control. The procedure, abridged:
(§3)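 Single-point screen at a fixed 1 µM, run within a 456-kinase DiscoveRx KINOMEscan panel. Each kinase's read-out is Percent Control, i.e. signal relative to a control without compound. Hits were scored by a Percent Control < 35 cut-off, and an S(35) selectivity score was calculated across the non-mutant kinases.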

The target of assay [9] is Mitogen-activated protein kinase 6 (Homo sapiens) (UniProt Q16659). Description: Inhibition of wild-type human partial length ERK3 (M1 to P413 residues) expressed in Escherichia coli BL21 assessed as residual activity at 1000 nM after 30 mins by Kinomescan method relative to control.
For assay [10], the target named is Serine/threonine-protein kinase NIM1 (Homo sapiens) (UniProt Q8IY84). Description: Inhibition of wild-type human partial length NIM1 (Q44 to N355 residues) expressed in HEK293 cells assessed as residual activity at 1000 nM after 30 mins by Kinomescan method relative to control. Format: cell-based.
Assay [11] deals with Tyrosine-protein kinase ABL1 (Homo sapiens), P00519 [T315I]. As to the kind of experiment: Inhibition of human non-phosphorylated ABL1 T315I mutant (S229 to K512 residues) expressed in HEK293 cells assessed as residual activity at 1000 nM after 30 mins by Kinomescan method relative to control. Type of assay: cell-based. Summed up: as §2
Assay [12] has as its target Calcium/calmodulin-dependent protein kinase type 1G (Homo sapiens) (UniProt Q96NX5). Description: Inhibition of wild-type human partial length CAMK1G (M1 to A342 residues) expressed in Escherichia coli BL21 assessed as residual activity at 1000 nM after 30 mins by Kinomescan method relative to control.
Assay [13] concerns Serine/threonine-protein kinase B-raf (Homo sapiens), P15056 [V600E]. Description: Inhibition of human partial length BRAF V600E mutant (S429 to E741 residues) expressed in HEK293 cells assessed as residual activity at 1000 nM after 30 mins by Kinomescan method relative to control. Type of assay: cell-based. Summed up:
as §2

Assay [14] has as its target Serine/threonine-protein kinase PRP4 homolog (Homo sapiens) (UniProt Q13523). As to the kind of experiment: Inhibition of wild-type human partial length PRP4 (D657 to I1007 residues) expressed in Escherichia coli BL21 assessed as residual activity at 1000 nM after 30 mins by Kinomescan method relative to control.
The test system of assay [15] is Phosphatidylinositol 4,5-bisphosphate 3-kinase catalytic subunit alpha isoform (Homo sapiens), P42336 [H1047Y]. Description: Inhibition of human partial length PIK3CA H1047Y mutant (R108 to N1068 residues) expressed in HEK293 cells assessed as residual activity at 1000 nM after 30 mins by Kinomescan method relative to control. Format: cell-based. Summed up: as §2

In assay [16] the target is Dual specificity protein kinase CLK1 (Homo sapiens) (UniProt P49759). Description: Inhibition of wild-type human full length CLK1 (M1 to I484 residues) expressed in Escherichia coli BL21 assessed as residual activity at 1000 nM after 30 mins by Kinomescan method relative to control. Summed up:
as §3

For assay [17], the target named is Insulin receptor (Homo sapiens) (UniProt P06213). As to the kind of experiment: Inhibition of wild-type human partial length INSR (P997 to E1318 residues) expressed in HEK293 cells assessed as residual activity at 1000 nM after 30 mins by Kinomescan method relative to control. Type of assay: cell-based.
Assay [18] deals with Serine/threonine-protein kinase D2 (Homo sapiens) (UniProt Q9BZL6). Description: Inhibition of wild-type human partial length PRKD2 (A519 to E838 residues) expressed in Escherichia coli BL21 assessed as residual activity at 1000 nM after 30 mins by Kinomescan method relative to control.
Assay [19] deals with Mast/stem cell growth factor receptor Kit (Homo sapiens) (UniProt P10721). Description: Inhibition of wild-type human partial length KIT (I571 to D952 residues) expressed in Escherichia coli BL21 assessed as residual activity at 1000 nM after 30 mins by Kinomescan method relative to control.
Assay [20] addresses Serine/threonine-protein kinase PLK4 (Homo sapiens) (UniProt O00444). As to the kind of experiment: Inhibition of wild-type human partial length PLK4 (M1 to S273 residues) expressed in HEK293 cells assessed as residual activity at 1000 nM after 30 mins by Kinomescan method relative to control. Type of assay: cell-based.
The target in assay [21] is Ephrin type-A receptor 4 (Homo sapiens) (UniProt P54764). Description: Inhibition of wild-type human partial length EPHA4 (T601 to R897 residues) expressed in Escherichia coli BL21 assessed as residual activity at 1000 nM after 30 mins by Kinomescan method relative to control.

Structures are written as SMILES.

Serine/threonine-protein kinase PRP4 homolog (Homo sapiens), sequence (Q13523 whole entry, the tested form may be a part, canonical isoform): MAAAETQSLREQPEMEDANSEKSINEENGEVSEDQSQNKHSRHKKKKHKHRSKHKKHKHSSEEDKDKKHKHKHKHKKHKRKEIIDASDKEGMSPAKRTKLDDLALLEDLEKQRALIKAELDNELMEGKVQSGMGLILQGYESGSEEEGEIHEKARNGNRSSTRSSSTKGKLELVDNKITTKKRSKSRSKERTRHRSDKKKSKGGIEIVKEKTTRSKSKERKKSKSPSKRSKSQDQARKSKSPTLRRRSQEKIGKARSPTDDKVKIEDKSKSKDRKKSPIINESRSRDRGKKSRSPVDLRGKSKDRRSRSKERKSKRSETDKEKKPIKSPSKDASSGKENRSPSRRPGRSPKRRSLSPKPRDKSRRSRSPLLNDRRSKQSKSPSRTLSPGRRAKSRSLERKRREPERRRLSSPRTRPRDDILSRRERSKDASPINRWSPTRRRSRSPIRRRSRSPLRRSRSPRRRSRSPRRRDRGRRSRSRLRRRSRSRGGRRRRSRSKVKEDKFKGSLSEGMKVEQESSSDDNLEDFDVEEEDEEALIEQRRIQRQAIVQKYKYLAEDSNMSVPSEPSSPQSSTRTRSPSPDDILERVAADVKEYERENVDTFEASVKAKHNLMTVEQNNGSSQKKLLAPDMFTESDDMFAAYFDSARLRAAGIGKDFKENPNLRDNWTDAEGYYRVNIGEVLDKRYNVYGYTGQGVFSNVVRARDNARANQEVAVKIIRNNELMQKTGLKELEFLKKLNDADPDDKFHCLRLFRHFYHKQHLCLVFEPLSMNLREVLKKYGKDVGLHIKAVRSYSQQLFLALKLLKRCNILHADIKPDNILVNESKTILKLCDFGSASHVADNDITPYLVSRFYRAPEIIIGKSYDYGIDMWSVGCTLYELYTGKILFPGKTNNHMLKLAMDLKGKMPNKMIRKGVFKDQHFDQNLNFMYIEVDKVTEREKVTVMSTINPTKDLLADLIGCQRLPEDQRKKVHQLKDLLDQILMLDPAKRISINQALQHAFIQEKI
Testis-specific serine/threonine-protein kinase 1 (Homo sapiens), sequence (Q9BXA7 whole entry, the tested form may be a part): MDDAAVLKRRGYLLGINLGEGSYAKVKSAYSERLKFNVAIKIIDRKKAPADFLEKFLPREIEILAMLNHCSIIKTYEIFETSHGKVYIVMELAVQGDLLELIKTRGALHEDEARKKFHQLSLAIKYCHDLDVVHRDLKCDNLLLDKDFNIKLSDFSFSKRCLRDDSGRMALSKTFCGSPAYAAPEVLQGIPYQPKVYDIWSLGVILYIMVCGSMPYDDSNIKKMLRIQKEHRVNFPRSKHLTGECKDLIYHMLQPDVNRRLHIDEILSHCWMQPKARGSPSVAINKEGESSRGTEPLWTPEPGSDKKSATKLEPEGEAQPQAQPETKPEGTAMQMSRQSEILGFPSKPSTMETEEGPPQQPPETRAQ
Tyrosine-protein kinase CSK (Homo sapiens), sequence (P41240 2-450 limits assumed): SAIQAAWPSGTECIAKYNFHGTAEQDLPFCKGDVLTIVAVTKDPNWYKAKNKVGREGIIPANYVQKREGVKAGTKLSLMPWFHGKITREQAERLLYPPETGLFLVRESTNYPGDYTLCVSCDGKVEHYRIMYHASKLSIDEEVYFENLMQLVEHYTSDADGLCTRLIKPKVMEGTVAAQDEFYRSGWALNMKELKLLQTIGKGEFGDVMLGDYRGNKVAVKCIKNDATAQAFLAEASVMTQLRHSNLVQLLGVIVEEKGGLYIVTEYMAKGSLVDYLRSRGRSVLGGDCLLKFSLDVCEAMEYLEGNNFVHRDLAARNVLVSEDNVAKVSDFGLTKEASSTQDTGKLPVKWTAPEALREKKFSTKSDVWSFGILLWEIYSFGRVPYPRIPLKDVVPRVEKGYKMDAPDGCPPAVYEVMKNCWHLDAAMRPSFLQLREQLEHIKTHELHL
Mitogen-activated protein kinase kinase kinase 2 (Homo sapiens), sequence (Q9Y2U5 whole entry, the tested form may be a part, canonical isoform): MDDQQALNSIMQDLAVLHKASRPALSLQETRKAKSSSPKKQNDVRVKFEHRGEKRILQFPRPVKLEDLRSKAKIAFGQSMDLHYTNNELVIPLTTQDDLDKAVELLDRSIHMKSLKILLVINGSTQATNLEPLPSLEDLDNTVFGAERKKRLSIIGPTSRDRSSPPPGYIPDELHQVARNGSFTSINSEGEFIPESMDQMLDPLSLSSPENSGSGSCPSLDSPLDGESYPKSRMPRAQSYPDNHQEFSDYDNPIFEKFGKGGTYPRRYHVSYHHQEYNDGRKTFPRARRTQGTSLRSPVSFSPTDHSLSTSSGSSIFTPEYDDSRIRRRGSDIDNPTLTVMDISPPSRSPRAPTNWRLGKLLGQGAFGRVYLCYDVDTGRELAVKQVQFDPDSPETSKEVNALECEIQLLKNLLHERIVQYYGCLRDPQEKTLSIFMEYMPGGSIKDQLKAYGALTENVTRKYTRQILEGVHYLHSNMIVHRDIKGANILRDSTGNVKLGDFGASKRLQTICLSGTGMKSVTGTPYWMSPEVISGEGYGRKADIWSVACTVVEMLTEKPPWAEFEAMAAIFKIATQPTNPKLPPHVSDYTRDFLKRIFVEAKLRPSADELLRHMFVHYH
Mitogen-activated protein kinase 6 (Homo sapiens), sequence (Q16659 whole entry, the tested form may be a part): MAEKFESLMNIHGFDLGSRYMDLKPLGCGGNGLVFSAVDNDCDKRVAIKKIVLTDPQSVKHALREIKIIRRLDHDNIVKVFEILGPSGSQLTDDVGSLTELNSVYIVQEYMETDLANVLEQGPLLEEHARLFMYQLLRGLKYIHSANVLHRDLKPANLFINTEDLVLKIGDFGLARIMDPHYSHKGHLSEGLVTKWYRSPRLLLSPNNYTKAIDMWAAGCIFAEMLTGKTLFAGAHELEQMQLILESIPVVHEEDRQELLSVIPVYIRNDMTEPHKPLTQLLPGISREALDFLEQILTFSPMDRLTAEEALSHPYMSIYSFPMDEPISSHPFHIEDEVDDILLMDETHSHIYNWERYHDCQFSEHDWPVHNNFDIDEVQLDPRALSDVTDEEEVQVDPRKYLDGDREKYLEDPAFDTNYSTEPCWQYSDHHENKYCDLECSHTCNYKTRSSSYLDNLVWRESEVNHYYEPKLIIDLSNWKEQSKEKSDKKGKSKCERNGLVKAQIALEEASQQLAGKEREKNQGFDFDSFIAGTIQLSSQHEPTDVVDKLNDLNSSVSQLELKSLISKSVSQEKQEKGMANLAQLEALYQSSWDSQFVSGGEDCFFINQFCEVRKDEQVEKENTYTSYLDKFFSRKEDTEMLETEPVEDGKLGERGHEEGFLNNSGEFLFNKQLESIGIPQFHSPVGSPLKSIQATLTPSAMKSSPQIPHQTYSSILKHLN
Serine/threonine-protein kinase NIM1 (Homo sapiens), sequence (Q8IY84 whole entry, the tested form may be a part): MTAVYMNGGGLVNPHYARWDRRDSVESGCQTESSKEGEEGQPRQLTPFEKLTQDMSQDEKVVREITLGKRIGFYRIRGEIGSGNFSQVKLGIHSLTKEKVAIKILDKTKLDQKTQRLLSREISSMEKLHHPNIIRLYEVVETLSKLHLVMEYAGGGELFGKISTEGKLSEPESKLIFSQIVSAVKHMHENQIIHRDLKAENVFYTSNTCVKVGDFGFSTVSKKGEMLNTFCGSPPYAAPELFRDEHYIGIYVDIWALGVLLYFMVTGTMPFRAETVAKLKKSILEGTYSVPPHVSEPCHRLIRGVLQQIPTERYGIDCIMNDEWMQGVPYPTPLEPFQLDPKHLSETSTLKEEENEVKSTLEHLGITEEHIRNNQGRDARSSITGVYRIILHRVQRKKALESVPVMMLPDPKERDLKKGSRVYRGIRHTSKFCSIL
Mitogen-activated protein kinase kinase kinase 9 (Homo sapiens), sequence (P80192 whole entry, looked up, the tested form may be a part): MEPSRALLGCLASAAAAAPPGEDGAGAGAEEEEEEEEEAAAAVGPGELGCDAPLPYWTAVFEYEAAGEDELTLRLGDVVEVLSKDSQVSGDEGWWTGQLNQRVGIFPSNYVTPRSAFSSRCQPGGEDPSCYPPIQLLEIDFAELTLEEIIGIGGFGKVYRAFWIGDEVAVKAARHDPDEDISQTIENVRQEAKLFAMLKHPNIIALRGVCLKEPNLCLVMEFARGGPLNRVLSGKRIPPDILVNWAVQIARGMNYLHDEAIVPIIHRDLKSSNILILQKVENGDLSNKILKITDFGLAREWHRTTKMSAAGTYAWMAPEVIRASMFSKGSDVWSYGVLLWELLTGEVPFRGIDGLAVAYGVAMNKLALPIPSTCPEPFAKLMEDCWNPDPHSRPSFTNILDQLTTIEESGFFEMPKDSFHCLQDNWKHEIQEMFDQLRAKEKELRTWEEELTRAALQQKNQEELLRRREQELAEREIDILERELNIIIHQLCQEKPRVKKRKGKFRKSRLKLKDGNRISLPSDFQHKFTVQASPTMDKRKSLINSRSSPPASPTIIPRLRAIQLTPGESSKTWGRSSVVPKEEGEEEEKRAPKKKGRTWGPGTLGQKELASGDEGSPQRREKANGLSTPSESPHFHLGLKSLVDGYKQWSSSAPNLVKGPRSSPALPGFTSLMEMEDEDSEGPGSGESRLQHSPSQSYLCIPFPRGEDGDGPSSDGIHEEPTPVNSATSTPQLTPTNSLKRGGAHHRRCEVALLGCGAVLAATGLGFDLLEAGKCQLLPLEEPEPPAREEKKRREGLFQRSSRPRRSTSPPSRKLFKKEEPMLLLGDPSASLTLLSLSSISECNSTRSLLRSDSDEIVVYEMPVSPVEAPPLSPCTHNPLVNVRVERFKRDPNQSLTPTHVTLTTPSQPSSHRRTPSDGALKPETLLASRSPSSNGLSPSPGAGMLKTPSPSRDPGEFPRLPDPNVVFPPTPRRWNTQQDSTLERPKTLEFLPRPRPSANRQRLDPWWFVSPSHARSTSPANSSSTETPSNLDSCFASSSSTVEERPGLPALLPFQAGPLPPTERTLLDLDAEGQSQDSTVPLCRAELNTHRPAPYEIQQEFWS

Consider `COc1cc(OC)c(Cl)c(N2Cc3cnc(Nc4ccc(F)cc4)nc3N(C3CCN(C(=O)/C=C/CN(C)C)CC3)C2=O)c1Cl`, for which the Activity came to 97% in [1]; 0.8% in assay [2]; 82% in assay [3]; 88% in assay [4]; 89% in [5]; 99% in assay [6]. For the same compound, the Activity in assay [7], in assay [8], in assay [9], in [10], in [11] and in [12] was 100% each time. Besides, the Activity in assay [13] came to 83%; in assay [14], 92%; in assay [15], 100%; in assay [16], 100%; in assay [17] it was 87%; in assay [18], 98%. Also, the Activity in [19] is 19%; in assay [20] it was 100%; in assay [21], 100%.
